Measured values taken from ChEMBL document CHEMBL1124924, “Aromatic thiazole derivatives: structurally novel and selective serotonin-3 receptor antagonists” (J Med Chem, 1990).

Experiments:
[1] = target: T1, Serotonin 3 (5-HT3) receptor (Rattus norvegicus, UniProt P35563+Q9JJ16); test: In vitro displacement of [3H]ICS-205-930 from 5-hydroxytryptamine 3 receptor in cultured NG-108-15 […] cells
T1 sequence (P35563 whole entry): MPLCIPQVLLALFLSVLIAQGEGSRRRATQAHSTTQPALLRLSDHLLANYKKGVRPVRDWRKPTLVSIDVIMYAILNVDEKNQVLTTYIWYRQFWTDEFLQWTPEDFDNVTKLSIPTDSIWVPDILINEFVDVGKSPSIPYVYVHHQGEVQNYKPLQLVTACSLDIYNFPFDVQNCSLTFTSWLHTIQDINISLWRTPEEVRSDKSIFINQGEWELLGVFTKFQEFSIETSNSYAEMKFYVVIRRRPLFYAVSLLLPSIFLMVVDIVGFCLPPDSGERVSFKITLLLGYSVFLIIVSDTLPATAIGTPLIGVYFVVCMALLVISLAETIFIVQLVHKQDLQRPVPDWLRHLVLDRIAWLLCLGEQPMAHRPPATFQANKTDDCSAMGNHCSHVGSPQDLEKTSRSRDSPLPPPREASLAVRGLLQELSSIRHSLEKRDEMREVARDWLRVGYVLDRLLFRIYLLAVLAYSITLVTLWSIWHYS
T1 sequence (Q9JJ16 whole entry): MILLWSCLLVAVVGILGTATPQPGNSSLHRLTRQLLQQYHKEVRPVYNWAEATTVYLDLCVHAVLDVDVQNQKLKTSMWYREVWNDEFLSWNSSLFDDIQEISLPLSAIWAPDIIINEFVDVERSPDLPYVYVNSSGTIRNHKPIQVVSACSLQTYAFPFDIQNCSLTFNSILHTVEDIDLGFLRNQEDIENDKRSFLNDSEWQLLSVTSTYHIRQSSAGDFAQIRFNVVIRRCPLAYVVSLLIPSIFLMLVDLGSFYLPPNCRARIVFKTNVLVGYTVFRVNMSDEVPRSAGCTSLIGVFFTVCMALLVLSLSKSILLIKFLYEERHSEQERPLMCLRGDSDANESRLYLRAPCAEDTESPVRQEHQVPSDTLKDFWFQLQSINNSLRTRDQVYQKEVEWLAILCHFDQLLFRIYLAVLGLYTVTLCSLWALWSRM

Rattus norvegicus [2] = test: Percent inhibition of serotonin-induced B-J reflex (Bezold-Jarisch reflex)in the right femoral vein of rat at a dose of 50 ug/kg; assay type: functional
Outline: (§1)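 Rats given test compound and serotonin intravenously through a cannula in the right femoral vein. Von Bezold-Jarisch reflex read as blockade of serotonin-induced bradycardia. Otherwise run by a previously published procedure.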

Rattus norvegicus [3] = test: Percent response to 100 ug/kg serotonin was determined as blockade of serotonin-induced bradycardia in anesthetized rat; assay type: functional
Outline: (§2)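 Rat von Bezold–Jarisch reflex, read as blockade of serotonin-induced bradycardia. Test compound and serotonin were both given iv through a cannula in the right femoral vein.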

Rattus norvegicus [4] = test: Percent inhibition of serotonin-induced B-J reflex (Bezold-Jarisch reflex)in the right femoral vein of rat at a dose of 10 ug/kg; assay type: functional; outline: as §1
Rattus norvegicus [5] = test: (§3) Percent inhibition of serotonin-induced B-J reflex (Bezold-Jarisch reflex)in the right femoral vein of rat at a dose of 100 ug/kg; assay type: functional; outline: as §2
Rattus norvegicus [6] = test: (§4) Percent inhibition of serotonin-induced B-J reflex (Bezold-Jarisch reflex)in the right femoral vein of rat at a dose of 2 ug/kg; assay type: functional; outline: as §1
Rattus norvegicus [7] = test: as §3; assay type: functional; outline: as §1; remark: listed apart in the source
Rattus norvegicus [8] = test: Percent inhibition of serotonin-induced B-J reflex (Bezold-Jarisch reflex)in the right femoral vein of rat at a dose of 1 mg/kg po; assay type: functional
Rattus norvegicus [9] = test: Percent inhibition of serotonin-induced B-J reflex (Bezold-Jarisch reflex)in the right femoral vein of rat at a dose of 20 ug/kg; assay type: functional; outline: as §2
Rattus norvegicus [10] = test: as §4; assay type: functional; outline: as §2; remark: listed apart in the source

SMILES | Ki [1] [nM] | Response (Rattus norvegicus [3]) [%] | inhibition in vivo at 0.002 mg/kg (Rattus norvegicus [6]) [%] | inhibition in vivo at 0.02 mg/kg (Rattus norvegicus [9]) [%] | other results
Cc1[nH]c2ccc(O)cc2c1CCN | 1220 | 41 | – | – | inhibition in vivo at 0.05 mg/kg (Rattus norvegicus [2]): 66%; inhibition in vivo at 0.01 mg/kg (Rattus norvegicus [4]): 23%
Cc1nc(Cc2nc(-c3ccccc3)cs2)c[nH]1 | 226 | 0 | – | – | inhibition in vivo at 0.1 mg/kg (Rattus norvegicus [5]): 7%
c1ccc(-c2csc(Cc3c[nH]cn3)n2)cc1 | 0.99 | 80 | 41 | – | –
Cc1nccn1Cc1nc(-c2c[nH]c3ccccc23)cs1 | > 1000 | 0 | – | – | inhibition in vivo at 0.1 mg/kg (Rattus norvegicus [5]): 7%
Cc1[nH]cnc1Cc1nc(-c2c[nH]c3ccccc23)cs1 | 10.4 | 0 | – | – | inhibition in vivo at 0.1 mg/kg (Rattus norvegicus [7]): 45%
Cc1[nH]cnc1Cc1nc(-c2ccccc2)cs1 | 1.5 | 0 | 11 | 86 | inhibition in vivo at 1 mg/kg (Rattus norvegicus [8]): 67%
N=C(N)NCc1nc(-c2c[nH]c3ccccc23)cs1 | 3.3 | 60 | – | 82 | inhibition in vivo at 1 mg/kg (Rattus norvegicus [8]): 0%; inhibition in vivo at 0.002 mg/kg (Rattus norvegicus [10]): 51%
c1ccc2c(-c3csc(Cc4c[nH]cn4)n3)c[nH]c2c1 | 14.2 | 14 | – | – | inhibition in vivo at 0.1 mg/kg (Rattus norvegicus [7]): 63%
Cc1nccn1CC1CCc2c(c3ccccc3n2C)C1=O (centres undefined) [ONDANSETRON] | – | 0 | – | 90 | inhibition in vivo at 0.002 mg/kg (Rattus norvegicus [10]): 43%
CN1[C@@H]2CC[C@H]1C[C@@H](OC(=O)c1c[nH]c3ccccc13)C2 [TROPISETRON] | – | 0 | 76 | – | –
